Each structure is given as a SMILES string. Values after ≈ are worked out from the molar mass of the structure shown. Numbered stars: 1 amine (or outer) side, 2 acyl side, 3 side chain; on linkers, the order of the positions; unused ones are H or OH. Bridge positions count the residues as written; N and C are the ends. Square brackets hold non-standard residues; d marks the D form. Peptide text beside a SMILES is read from it. I, II: the chains in the order shown. X1 = NC(=O)[C@H](Cc1cn(CCOCCOCCOCCC(=O)[*:2])nn1)N[*:1]; X2 = NC(=O)[C@H](Cc1cn(CC(=O)[*:2])nn1)N[*:1]; Tle = CC(C)(C)[C@H](N)C(=O)O; dDab = NCC[C@@H](N)C(=O)O; hSer = N[C@@H](CCO)C(=O)O; Dab = NCC[C@H](N)C(=O)O

We go through three molecules from ChEMBL document CHEMBL5030522, “A Convenient Chemoenzymatic Preparation of Chimeric Macrocyclic Peptide Antibiotics with Potent Activity against Gram-Negative Pathogens” (2021).

What all share (type): functional
Experiment [1] deals with Acinetobacter baumannii. As to the kind of experiment: Antibacterial activity against Acinetobacter baumannii ATCC 9955 assessed as inhibition of bacterial growth after 16 hrs by broth microdilution method. Summed up:
(§1)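 MIC per CLSI broth microdilution. Strains streaked from glycerol stocks on blood agar, 16 h at 37 °C. Single colonies inoculated into cation-adjusted Mueller-Hinton broth (10 mg L–1 Mg2+, 25 mg L–1 Ca2+). Peptides serially diluted in this broth with 0.002% (v/v) final polysorbate-80 in polypropylene plates. Inoculum 5 × 10^5 CFU mL–1. Plates sealed, 16 h at 37 °C, growth scored visually. MIC in μg/mL, triplicates on two separate days.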
On the technique in general: Dilution methods test growth across graded concentrations, often in twofold steps.

For experiment [2], the system named is Acinetobacter baumannii. As to the kind of experiment: Antibacterial activity against multidrug-resistant Acinetobacter baumannii assessed as inhibition of bacterial growth after 16 hrs by broth microdilution method. Summed up:
(§2)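 CLSI broth microdilution. Strains grown from glycerol stocks on blood agar 16 h at 37 °C; colonies used to inoculate CAMHB containing 10 mg L–1 Mg2+ and 25 mg L–1 Ca2+. Peptides dissolved in CAMHB with 0.002% (v/v) final polysorbate-80, serially diluted in polypropylene plates; inoculum 5 × 10^5 CFU mL–1. Sealed, 16 h at 37 °C, growth scored visually. MIC in μg/mL; three or more measurements on multiple days.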

Experiment [3] has as its system Klebsiella pneumoniae. The experiment can be described thus: Antibacterial activity against Klebsiella pneumoniae ATCC 11228 assessed as inhibition of bacterial growth after 16 hrs by broth microdilution method. In a few lines:
as §1

In experiment [4] the test system is Pseudomonas aeruginosa. As to the kind of experiment: Antibacterial activity against Pseudomonas aeruginosa ATCC 27853 assessed as inhibition of bacterial growth after 16 hrs by broth microdilution method. In a few lines: as §1
The subject of experiment [5] is Pseudomonas aeruginosa. The experiment can be described thus: Antibacterial activity against Pseudomonas aeruginosa producing NDM1 assessed as inhibition of bacterial growth after 16 hrs by broth microdilution method. In a few lines: as §2
In experiment [6] the test system is Pseudomonas aeruginosa. As to the kind of experiment: Antibacterial activity against Pseudomonas aeruginosa M-120 assessed as inhibition of bacterial growth after 16 hrs by broth microdilution method. In a few lines: as §1
For experiment [7], the system named is Escherichia coli. As to the kind of experiment: Antibacterial activity against Escherichia coli ATCC 35218 assessed as inhibition of bacterial growth after 16 hrs by broth microdilution method. In a few lines:
as §1

Experiment [8] relates to Escherichia coli. The experiment can be described thus: Antibacterial activity against Escherichia coli producing MCR1 assessed as inhibition of bacterial growth after 16 hrs by broth microdilution method. In a few lines:
as §1

The test system of experiment [9] is Escherichia coli. As to the kind of experiment: Antibacterial activity against Escherichia coli producing MCR2 assessed as inhibition of bacterial growth after 16 hrs by broth microdilution method. In a few lines:
as §1

The subject of experiment [10] is Staphylococcus aureus. As to the kind of experiment: Antibacterial activity against methicillin resistant Staphylococcus aureus USA300 by measuring MIC after 16 hrs by broth microdilution method. In a few lines:
as §2

In experiment [11] the test system is Acinetobacter baumannii. The experiment can be described thus: Antibacterial activity against Acinetobacter baumannii NRZ 00687 producing NDM2 assessed as inhibition of bacterial growth after 16 hrs by broth microdilution method. Summed up:
as §1

The subject of experiment [12] is Klebsiella pneumoniae. As to the kind of experiment: Antibacterial activity against Klebsiella pneumoniae producing NDM1 assessed as inhibition of bacterial growth after 16 hrs by broth microdilution method. Summed up: as §1

The MIC is the lowest concentration found to suppress growth. Regarding `CC(C)C[C@@H]1NC(=O)[C@@H](CC(C)C)NC(=O)[C@H](CCN)NC(=O)[C@@H](NC(=O)[C@H](CCN)NC(=O)[C@@H](NC(=O)CCOCCOCCOCCn2cc(C[C@H](NC(=O)CC[C@@H]3NC(=O)[C@H](CCN)NC(=O)[C@H](Cc4ccc(O)cc4)NC(=O)[C@H]([C@@H](C)O)NC(=O)[C@H](C(C)C)NC(=O)[C@@H]4CCCN4C(=O)[C@@H](C)NC(=O)[C@H](CO)NC(=O)[C@H](C)NC(=O)[C@H](C(C)(C)C)NC(=O)[C@H](CCO)NC(=O)[C@H](Cc4c[nH]c5ccccc45)NC(=O)[C@H](CCO)NC(=O)[C@@H](CCN)NC3=O)C(N)=O)nn2)[C@@H](C)O)CCNC(=O)[C@H]([C@@H](C)O)NC(=O)[C@H](CCN)NC(=O)[C@H](CCN)NC1=O` (I: cyclo([dDab][hSer]W[hSer][Tle]AS[dA]PVTY[Dab]E) / II: T[Dab][Dab][Dab][dL]L[Dab][Dab]T; linker I:14-II:N via X1; lactam II:3-II:C), the MIC was 8 µg/mL (≈ 2.88 µM) in [1]; 4 µg/mL (≈ 1.44 µM) in experiment [2]; 8 µg/mL (≈ 2.88 µM) in [3]; 4 µg/mL (≈ 1.44 µM) in experiment [4]; 4 µg/mL (≈ 1.44 µM) in experiment [5]; 8 µg/mL (≈ 2.88 µM) in experiment [6]. For the same molecule, the MIC in experiment [7] was 2 µg/mL (≈ 0.721 µM); in [8] it was 16 µg/mL (≈ 5.77 µM); in experiment [9], 16 µg/mL (≈ 5.77 µM); in experiment [10] it was more than 64 µg/mL; in experiment [11], 2 µg/mL (≈ 0.721 µM).

As to `CC(C)C[C@@H]1NC(=O)[C@@H](CC(C)C)NC(=O)[C@H](CCN)NC(=O)[C@@H](NC(=O)[C@H](CCN)NC(=O)[C@@H](NC(=O)Cn2cc(C[C@H](NC(=O)CC[C@@H]3NC(=O)[C@H](CCN)NC(=O)[C@H](Cc4ccc(O)cc4)NC(=O)[C@H]([C@@H](C)O)NC(=O)[C@H](C(C)C)NC(=O)[C@@H]4CCCN4C(=O)[C@@H](C)NC(=O)[C@H](CO)NC(=O)[C@H](C)NC(=O)[C@H](C(C)(C)C)NC(=O)[C@H](CCO)NC(=O)[C@H](Cc4c[nH]c5ccccc45)NC(=O)[C@H](CCO)NC(=O)[C@@H](CCN)NC3=O)C(N)=O)nn2)[C@@H](C)O)CCNC(=O)[C@H]([C@@H](C)O)NC(=O)[C@H](CCN)NC(=O)[C@H](CCN)NC1=O` (I: cyclo([dDab][hSer]W[hSer][Tle]AS[dA]PVTY[Dab]E) / II: T[Dab][Dab][Dab][dL]L[Dab][Dab]T; linker I:14-II:N via X2; lactam II:3-II:C), the MIC was 2 µg/mL (≈ 0.761 µM) in experiment [1]; 1 µg/mL (≈ 0.381 µM) in experiment [2]; 2 µg/mL (≈ 0.761 µM) in [12]; 1 µg/mL (≈ 0.381 µM) in [4]; 2 µg/mL (≈ 0.761 µM) in [5]; 4 µg/mL (≈ 1.52 µM) in experiment [6]. The MIC in experiment [7] is 0.5 µg/mL (≈ 0.19 µM); in [8], 2 µg/mL (≈ 0.761 µM); in experiment [9], 2 µg/mL (≈ 0.761 µM); in [10] it was more than 6.4 µg/mL; in experiment [11], 0.5 µg/mL (≈ 0.19 µM).

`CC(C)[C@@H]1NC(=O)[C@@H]2CCCN2C(=O)[C@@H](C)NC(=O)[C@H](CO)NC(=O)[C@H](C)NC(=O)[C@H](C(C)(C)C)NC(=O)[C@H](CCO)NC(=O)[C@H](Cc2c[nH]c3ccccc23)NC(=O)[C@H](CCO)NC(=O)[C@@H](CCN)NC(=O)[C@H](CCC(N)=O)NC(=O)[C@H](CCN)NC(=O)[C@H](Cc2ccc(O)cc2)NC(=O)[C@H]([C@@H](C)O)NC1=O` (cyclo([dDab][hSer]W[hSer][Tle]AS[dA]PVTY[Dab]Q)) registered an MIC in experiment [10] of more than 64 µg/mL.
